Experimental data: ChEMBL document CHEMBL4261600 (Eur J Med Chem, 2018)
Active and inactive are the calls of the source.

Legend:
[1] = Half life in mouse at 10 mg/kg, po by LC-MS/MS analysis; type: ADME, organism-based; conditions: in vivo
[2] = Tmax in mouse at 10 mg/kg, po by LC-MS/MS analysis; type: ADME, organism-based; conditions: in vivo
[3] = Cmax in mouse at 10 mg/kg, po by LC-MS/MS analysis; type: ADME, organism-based; design: dose 10 mg/kg, route oral; conditions: in vivo
[4] = biological target: Tyrosine-protein kinase receptor UFO (Homo sapiens) (UniProt P30530); assay: Binding affinity to wild-type human partial length AXL (R497 to Y821 residues) expressed in bacterial expression system assessed as remaining unbound target protein level at 1000 nM by Kinomescan method relative to control
Method in brief: (§1)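 KINOMEscan competition binding profile across a panel of 468 kinases and mutants, with the inhibitor tested at a single concentration of 1 μM. Binding is reported as percent of control, meaning signal relative to a DMSO control.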

[5] = test system: Serine/threonine-protein kinase B-raf (Homo sapiens), P15056 [V600E]; assay: Binding affinity to human partial length BRAF V600E mutant (S429 to E741 residues) expressed in mammalian expression system assessed as remaining unbound target protein level at 1000 nM by Kinomescan method relative to control
Method in brief: (§2)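 KINOMEscan competition-binding profiling across the panel of 468 kinases and mutants, with inhibitor tested at 1 μM. Binding is expressed as percent of control, with DMSO as the reference control.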

[6] = biological target: Protein-tyrosine kinase 6 (Homo sapiens) (UniProt Q13882); assay: Binding affinity to wild-type human partial length BRK (L166 to T451 residues) expressed in bacterial expression system assessed as remaining unbound target protein level at 1000 nM by Kinomescan method relative to control; method in brief: as §1
[7] = biological target: Casein kinase I isoform epsilon (Homo sapiens) (UniProt P49674); assay: Binding affinity to wild-type human full length CSNK1E (M1 to K416 residues) expressed in bacterial expression system assessed as remaining unbound target protein level at 1000 nM by Kinomescan method relative to control
Method in brief: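 Single-point competition binding screen across a panel of 468 kinases and mutants, with the inhibitor at 1 μM. Binding is read out as percent of a DMSO control, and targets below 1 percent control were classed as strong binders.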

[8] = biological target: Ephrin type-B receptor 4 (Homo sapiens) (UniProt P54760); assay: Binding affinity to wild-type human partial length EPHB4 (H585 to G892 residues) expressed in bacterial expression system assessed as remaining unbound target protein level at 1000 nM by Kinomescan method relative to control
Method in brief: (§3)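 KINOMEscan binding panel of 468 kinases/mutants. Inhibitor was tested at a single concentration of 1 μM. Binding is reported as percent of control, defined relative to a DMSO control.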

[9] = test system: Receptor-type tyrosine-protein kinase FLT3 (Homo sapiens), P36888 [UNDEFINED MUTATION]; assay: Binding affinity to human partial length FLT3 ITD/D835V double mutant expressed in bacterial expression system assessed as remaining unbound target protein level at 1000 nM by Kinomescan method relative to control; method in brief: as §2
[10] = biological target: Mast/stem cell growth factor receptor Kit (Homo sapiens) (UniProt P10721); assay: Binding affinity to wild-type human partial length KIT (I571 to D952 residues) expressed in bacterial expression system assessed as remaining unbound target protein level at 1000 nM by Kinomescan method relative to control
[11] = biological target: Mitogen-activated protein kinase kinase kinase 4 (Homo sapiens) (UniProt Q9Y6R4); assay: Binding affinity to wild-type human partial length MAP3K4 (G1319 to E1608 residues) expressed in bacterial expression system assessed as remaining unbound target protein level at 1000 nM by Kinomescan method relative to control
[12] = biological target: Phosphatidylinositol 3-kinase C2 domain-containing subunit gamma (Homo sapiens) (UniProt O75747); assay: Binding affinity to wild-type human partial length PIK3C2G (M1 to I1446 residues) expressed in mammalian expression system assessed as remaining unbound target protein level at 1000 nM by Kinomescan method relative to control; method in brief: as §3
[13] = biological target: Interferon-induced, double-stranded RNA-activated protein kinase (Homo sapiens) (UniProt P19525); assay: Binding affinity to wild-type human partial length PRKR (F247 to C551 residues) expressed in bacterial expression system assessed as remaining unbound target protein level at 1000 nM by Kinomescan method relative to control
[14] = biological target: Protein-tyrosine kinase 2-beta (Homo sapiens) (UniProt Q14289); assay: Binding affinity to wild-type human full length PYK2 (M1 to E967 residues) expressed in bacterial expression system assessed as remaining unbound target protein level at 1000 nM by Kinomescan method relative to control
Method in brief: (§4)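 Profiled in a KINOMEscan binding panel with the inhibitor at a single concentration of 1 μM. Binding to each kinase was read out as percent of control, relative to a DMSO control. Strong binders were defined as those with a percent control value below 1.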

[15] = biological target: Ribosomal protein S6 kinase alpha-5 (Homo sapiens) (UniProt O75582); assay: Binding affinity to wild-type human partial length C-terminal RPS6KA5 kinase domain 2 (V390 to T718 residues) expressed in bacterial expression system assessed as remaining unbound target protein level at 1000 nM by Kinomescan method relative to control; method in brief: as §4
[16] = biological target: Ribosomal protein S6 kinase alpha-6 (Homo sapiens) (UniProt Q9UK32); assay: Binding affinity to wild-type human partial length C-terminal RSK4 kinase domain 2 (I401 to Y711 residues) expressed in bacterial expression system assessed as remaining unbound target protein level at 1000 nM by Kinomescan method relative to control; method in brief: as §1
[17] = biological target: STE20-like serine/threonine-protein kinase (Homo sapiens) (UniProt Q9H2G2); assay: Binding affinity to wild-type human partial length SLK (S14 to A307 residues) expressed in bacterial expression system assessed as remaining unbound target protein level at 1000 nM by Kinomescan method relative to control
[18] = biological target: Serine/threonine-protein kinase 35 (Homo sapiens) (UniProt Q8TDR2); assay: Binding affinity to wild-type human partial length STK35 (G182 to A534 residues) expressed in bacterial expression system assessed as remaining unbound target protein level at 1000 nM by Kinomescan method relative to control
[19] = biological target: Mitogen-activated protein kinase kinase kinase 7 (Homo sapiens) (UniProt O43318); assay: Binding affinity to wild-type human partial length TAK1 (M1 to Q303 residues) expressed in mammalian expression system assessed as remaining unbound target protein level at 1000 nM by Kinomescan method relative to control
[20] = biological target: Serine/threonine-protein kinase TAO3 (Homo sapiens) (UniProt Q9H2K8); assay: Binding affinity to wild-type human partial length TAOK3 (M1 to T316 residues) expressed in mammalian expression system assessed as remaining unbound target protein level at 1000 nM by Kinomescan method relative to control
MV4-11 = assay: Antitumor activity against human MV4-11 cells xenografted in nu/nu mouse assessed as tumor growth inhibition at 10 mg/kg, po administered via gavage for 21 days measured on day 21 post last dose; type: functional, organism-based
Method in brief: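 Female nu/nu mice, five weeks old, implanted subcutaneously in the right flank with 5 million MV4-11 cells in PBS/Matrigel 1:1. Daily oral gavage in 0.5% methylcellulose/0.4% Tween80 started at tumor volume 200–400 mm³, 10, 20 or 30 mg/kg/day or vehicle, 5 mice per group. Tumor volume (W²×L)/2 and body weight measured daily; mean ± SEM.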

Chain of Serine/threonine-protein kinase TAO3 (Homo sapiens) (Q9H2K8 whole entry, the tested form may be a part): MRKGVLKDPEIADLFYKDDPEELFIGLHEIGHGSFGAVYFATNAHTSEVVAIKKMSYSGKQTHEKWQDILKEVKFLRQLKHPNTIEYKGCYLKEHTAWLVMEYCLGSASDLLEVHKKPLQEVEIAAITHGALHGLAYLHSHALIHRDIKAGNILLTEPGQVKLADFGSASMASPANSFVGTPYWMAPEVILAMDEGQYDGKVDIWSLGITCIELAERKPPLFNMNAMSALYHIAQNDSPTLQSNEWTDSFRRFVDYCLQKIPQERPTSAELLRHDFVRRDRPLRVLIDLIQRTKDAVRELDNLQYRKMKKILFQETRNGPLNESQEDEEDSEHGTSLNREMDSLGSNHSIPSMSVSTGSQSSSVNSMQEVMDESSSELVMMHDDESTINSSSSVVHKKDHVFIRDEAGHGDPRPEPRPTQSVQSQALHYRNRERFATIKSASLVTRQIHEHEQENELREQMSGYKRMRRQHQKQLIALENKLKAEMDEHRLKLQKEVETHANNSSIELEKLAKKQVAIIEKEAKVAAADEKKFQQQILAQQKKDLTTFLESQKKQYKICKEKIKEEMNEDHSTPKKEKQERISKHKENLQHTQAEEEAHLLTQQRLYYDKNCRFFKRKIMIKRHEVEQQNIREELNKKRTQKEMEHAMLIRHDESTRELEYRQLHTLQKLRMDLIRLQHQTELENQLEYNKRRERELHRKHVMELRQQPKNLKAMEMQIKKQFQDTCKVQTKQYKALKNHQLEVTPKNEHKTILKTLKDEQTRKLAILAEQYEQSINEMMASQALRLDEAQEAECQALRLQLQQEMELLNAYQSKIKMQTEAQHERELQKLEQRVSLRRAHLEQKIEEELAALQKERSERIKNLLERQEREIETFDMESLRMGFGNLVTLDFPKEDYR
Chain of Casein kinase I isoform epsilon (Homo sapiens) (P49674 whole entry, looked up, the tested form may be a part, canonical isoform): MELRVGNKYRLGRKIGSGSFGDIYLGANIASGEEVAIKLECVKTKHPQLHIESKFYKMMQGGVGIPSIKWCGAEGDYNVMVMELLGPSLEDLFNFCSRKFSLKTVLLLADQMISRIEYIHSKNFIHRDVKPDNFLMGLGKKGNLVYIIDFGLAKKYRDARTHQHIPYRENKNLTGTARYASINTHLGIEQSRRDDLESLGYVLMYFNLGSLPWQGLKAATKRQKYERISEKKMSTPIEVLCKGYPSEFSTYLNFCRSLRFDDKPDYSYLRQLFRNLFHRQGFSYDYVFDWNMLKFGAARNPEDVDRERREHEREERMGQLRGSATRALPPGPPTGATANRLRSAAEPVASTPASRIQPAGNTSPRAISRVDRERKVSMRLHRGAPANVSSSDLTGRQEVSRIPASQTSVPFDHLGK
Chain of Mitogen-activated protein kinase kinase kinase 7 (Homo sapiens) (O43318 whole entry, the tested form may be a part): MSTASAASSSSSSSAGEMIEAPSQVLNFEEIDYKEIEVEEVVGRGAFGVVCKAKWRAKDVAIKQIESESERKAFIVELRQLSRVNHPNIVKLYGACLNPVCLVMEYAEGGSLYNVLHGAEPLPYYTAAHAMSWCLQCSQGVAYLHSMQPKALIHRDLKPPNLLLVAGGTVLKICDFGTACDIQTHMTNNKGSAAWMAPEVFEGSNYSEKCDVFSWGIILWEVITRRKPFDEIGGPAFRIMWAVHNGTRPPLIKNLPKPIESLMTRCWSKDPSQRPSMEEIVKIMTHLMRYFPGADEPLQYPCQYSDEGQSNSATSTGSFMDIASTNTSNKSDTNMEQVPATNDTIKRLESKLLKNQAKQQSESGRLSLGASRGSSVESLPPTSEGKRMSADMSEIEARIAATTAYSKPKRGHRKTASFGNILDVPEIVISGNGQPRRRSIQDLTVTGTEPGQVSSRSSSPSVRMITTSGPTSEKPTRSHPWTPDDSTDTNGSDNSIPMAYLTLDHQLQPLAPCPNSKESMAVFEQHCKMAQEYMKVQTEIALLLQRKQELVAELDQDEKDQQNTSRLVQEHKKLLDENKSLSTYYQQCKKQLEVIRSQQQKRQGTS
Chain of Mast/stem cell growth factor receptor Kit (Homo sapiens) (P10721 whole entry, the tested form may be a part): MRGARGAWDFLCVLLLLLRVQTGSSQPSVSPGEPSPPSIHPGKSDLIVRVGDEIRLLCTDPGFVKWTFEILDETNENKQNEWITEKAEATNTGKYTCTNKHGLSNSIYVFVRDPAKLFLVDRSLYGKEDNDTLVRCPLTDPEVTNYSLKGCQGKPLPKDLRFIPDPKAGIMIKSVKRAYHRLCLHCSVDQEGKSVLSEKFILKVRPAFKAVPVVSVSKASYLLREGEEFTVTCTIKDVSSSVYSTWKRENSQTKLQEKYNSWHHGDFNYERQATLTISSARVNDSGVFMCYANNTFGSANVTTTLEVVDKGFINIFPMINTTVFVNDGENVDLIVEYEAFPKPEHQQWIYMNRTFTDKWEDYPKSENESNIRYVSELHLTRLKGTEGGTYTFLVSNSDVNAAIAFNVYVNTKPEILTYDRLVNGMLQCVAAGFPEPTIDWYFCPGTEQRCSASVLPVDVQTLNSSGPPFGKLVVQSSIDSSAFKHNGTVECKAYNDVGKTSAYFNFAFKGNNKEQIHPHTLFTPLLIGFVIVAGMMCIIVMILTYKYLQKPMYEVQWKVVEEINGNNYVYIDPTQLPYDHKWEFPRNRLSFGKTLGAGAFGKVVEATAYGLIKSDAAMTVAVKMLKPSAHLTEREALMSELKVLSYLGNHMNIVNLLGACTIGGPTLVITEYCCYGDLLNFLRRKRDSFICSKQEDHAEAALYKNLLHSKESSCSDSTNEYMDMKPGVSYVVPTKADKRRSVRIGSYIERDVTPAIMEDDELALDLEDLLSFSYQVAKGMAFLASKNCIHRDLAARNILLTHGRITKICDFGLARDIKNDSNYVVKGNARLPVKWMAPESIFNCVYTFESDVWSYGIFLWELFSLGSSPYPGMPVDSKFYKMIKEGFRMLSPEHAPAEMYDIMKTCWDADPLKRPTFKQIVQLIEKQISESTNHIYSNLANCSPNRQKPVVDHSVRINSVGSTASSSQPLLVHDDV
Chain of Ribosomal protein S6 kinase alpha-5 (Homo sapiens) (O75582 whole entry, looked up, the tested form may be a part): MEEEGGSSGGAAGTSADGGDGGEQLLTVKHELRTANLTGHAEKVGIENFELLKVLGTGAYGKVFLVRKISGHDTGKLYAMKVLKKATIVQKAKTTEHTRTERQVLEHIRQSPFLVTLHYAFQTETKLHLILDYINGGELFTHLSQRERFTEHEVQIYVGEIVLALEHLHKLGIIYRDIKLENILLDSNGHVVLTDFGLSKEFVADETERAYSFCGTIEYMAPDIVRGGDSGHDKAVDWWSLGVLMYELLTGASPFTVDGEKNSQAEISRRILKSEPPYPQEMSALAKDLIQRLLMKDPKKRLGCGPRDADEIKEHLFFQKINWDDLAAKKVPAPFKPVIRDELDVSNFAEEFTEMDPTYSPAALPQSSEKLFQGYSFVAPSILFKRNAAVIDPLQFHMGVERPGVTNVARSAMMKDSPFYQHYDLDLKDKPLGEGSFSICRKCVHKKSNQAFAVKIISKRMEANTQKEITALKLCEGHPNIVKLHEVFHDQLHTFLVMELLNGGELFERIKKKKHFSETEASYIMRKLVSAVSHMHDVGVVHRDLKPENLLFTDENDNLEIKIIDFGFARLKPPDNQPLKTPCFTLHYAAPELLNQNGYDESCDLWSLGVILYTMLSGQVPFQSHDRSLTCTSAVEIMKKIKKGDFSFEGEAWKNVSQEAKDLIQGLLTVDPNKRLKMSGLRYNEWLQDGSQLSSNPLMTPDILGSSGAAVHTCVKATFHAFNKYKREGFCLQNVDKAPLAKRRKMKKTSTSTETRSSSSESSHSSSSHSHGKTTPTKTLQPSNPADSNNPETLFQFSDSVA
Chain of Ephrin type-B receptor 4 (Homo sapiens) (P54760 whole entry, the tested form may be a part): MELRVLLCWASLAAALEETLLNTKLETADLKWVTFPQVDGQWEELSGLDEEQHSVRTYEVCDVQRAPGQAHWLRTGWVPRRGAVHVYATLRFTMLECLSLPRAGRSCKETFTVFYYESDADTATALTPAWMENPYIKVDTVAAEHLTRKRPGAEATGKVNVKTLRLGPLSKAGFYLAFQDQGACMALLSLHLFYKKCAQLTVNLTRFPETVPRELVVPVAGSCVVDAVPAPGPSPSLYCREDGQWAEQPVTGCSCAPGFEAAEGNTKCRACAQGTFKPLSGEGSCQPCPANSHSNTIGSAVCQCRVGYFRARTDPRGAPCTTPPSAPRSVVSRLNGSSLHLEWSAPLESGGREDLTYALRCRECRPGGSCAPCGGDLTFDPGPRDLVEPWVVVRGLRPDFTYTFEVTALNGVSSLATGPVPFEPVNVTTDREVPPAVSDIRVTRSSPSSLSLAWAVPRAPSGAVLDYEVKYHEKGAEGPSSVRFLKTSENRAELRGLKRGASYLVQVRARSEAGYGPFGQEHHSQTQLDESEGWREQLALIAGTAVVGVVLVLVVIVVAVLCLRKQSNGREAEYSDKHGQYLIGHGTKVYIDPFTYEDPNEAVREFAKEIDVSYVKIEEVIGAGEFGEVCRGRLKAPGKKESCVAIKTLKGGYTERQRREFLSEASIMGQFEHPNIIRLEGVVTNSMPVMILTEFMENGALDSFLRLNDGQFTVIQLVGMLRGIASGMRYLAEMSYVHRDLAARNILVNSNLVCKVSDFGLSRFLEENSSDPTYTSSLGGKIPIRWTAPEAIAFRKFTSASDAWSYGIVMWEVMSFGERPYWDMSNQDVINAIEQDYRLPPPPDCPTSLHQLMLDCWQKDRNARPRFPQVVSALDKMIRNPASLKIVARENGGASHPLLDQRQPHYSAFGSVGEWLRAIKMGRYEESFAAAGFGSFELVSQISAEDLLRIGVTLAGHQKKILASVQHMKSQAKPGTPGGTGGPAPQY

COCCN[C@H]1CC[C@H](Nc2cc(-c3csc(NCC4(C#N)CCOCC4)n3)c(Cl)cn2)CC1
half-life [1]: 1.55 h | Tmax [2]: 2 h | Cmax [3]: 116 ng/mL | Activity [4]: 91% | Activity [5]: 91% | Activity [6]: 95% | Activity [7]: 87% | Activity [8]: 86% | Activity [9]: 65% | Activity [10]: 91% | Activity [11]: 89% | Activity [12]: 80% | Activity [13]: 98% | Activity [14]: 90% | Activity [15]: 76% | Activity [16]: 99% | Activity [17]: 81% | Activity [18]: 100% | Activity [19]: 100% | Activity [20]: 15% | TGI (MV4-11): inactive
